# Calls of active or inactive are those of the source. No cut-off for these calls is given here.
# Experiments:
# Bacteria [1] = test: Inhibition of bacterial VIM-4 (unknown origin) expressed in Escherichia coli EXPRESS BL21(DE3) assessed as inhibition constant by measuring rate of substrate hydrolysis at 100 uM by UV-visible spectrophotometry relative to control
# How it was run: (§1)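 Reporter-substrate assay with purified MBL (1–70 nM final) in 50 mM HEPES pH 7.5 at 30 °C. […] Inhibitor 0.5–1000 μM final. Ki derived from the v0/vi vs [I] slope assuming competitive inhibition, or from a Dixon plot. Ki given when inhibition >70%, otherwise % inhibition at 100 μM. Triplicate.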
# Bacteria [2] = test: Inhibition of bacterial VIM-1 (unknown origin) expressed in Escherichia coli EXPRESS BL21(DE3) assessed as inhibition constant by measuring rate of substrate hydrolysis at 100 uM by UV-visible spectrophotometry relative to control; how it was run: as §1
# Bacteria [3] = test: Inhibition of bacterial IMP-1 (unknown origin) expressed in Escherichia coli EXPRESS BL21(DE3) assessed as inhibition constant by measuring rate of substrate hydrolysis at 100 uM by UV-visible spectrophotometry relative to control; how it was run: as §1
# Bacteria [4] = test: Inhibition of bacterial NDM-1 (unknown origin) expressed in Escherichia coli EXPRESS BL21(DE3) assessed as inhibition constant by measuring rate of substrate hydrolysis at 100 uM by UV-visible spectrophotometry relative to control; how it was run: as §1
# Bacteria [5] = test: Inhibition of bacterial VIM-2 (unknown origin) expressed in Escherichia coli EXPRESS BL21(DE3) assessed as inhibition constant by measuring rate of substrate hydrolysis at 100 uM by UV-visible spectrophotometry relative to control; how it was run: as §1
# [6] = Metabolic stability in CD-1 mouse microsomes assessed as half life at 37 degC by LC-MS/MS analysis; assay type: ADME, Microsome
# How it was run: (§2)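 Mouse liver microsomes, mixed gender, at 37 °C for 40 min; propranolol control. Reports t1/2, intrinsic clearance and % intact compound remaining at 40 min.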
# Escherichia coli = test: Antimicrobial activity against blaNDM-1-producing multidrug-resistant Escherichia coli SI-004 clinical isolate assessed as meropenem MIC at 32 ug/ml by broth microdilution method (reference value: 64 ug/ml)
# Klebsiella pneumoniae [7] = test: Antimicrobial activity against blaVIM-1-producing multidrug-resistant Klebsiella pneumoniae K47-25 clinical isolate assessed as meropenem MIC at 32 ug/ml by broth microdilution method (reference value: […] ug/ml); assay type: functional; settings: dose 32 µg/ml
# How it was run: (§3)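 Inoculum was 5×10^4 CFU/well. Each inhibitor was present at a fixed 32 μg/mL, and MICs were also taken without inhibitor.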
# Pseudomonas aeruginosa = test: Antimicrobial activity against blaVIM-2-producing multidrug-resistant Pseudomonas aeruginosa VA-182/00 clinical isolate assessed as meropenem MIC at 32 ug/ml by broth microdilution method (reference value: 128 ug/ml); assay type: functional; settings: dose 32 µg/ml; how it was run: as §3
# Klebsiella pneumoniae [8] = test: Antimicrobial activity against blaVIM-4-producing multidrug-resistant Klebsiella pneumoniae VA-416/02 clinical isolate assessed as meropenem MIC at 32 ug/ml by broth microdilution method (reference value: […] ug/ml); assay type: functional; settings: dose 32 µg/ml; how it was run: as §3
# [9] = Inhibition of bacterial VIM-2 (unknown origin) expressed in Escherichia coli EXPRESS BL21(DE3) assessed as inhibition constant by measuring rate of substrate hydrolysis by UV-visible spectrophotometry; design: species or system Bacteria; how it was run: as §1
# [10] = Inhibition of bacterial IMP-1 (unknown origin) expressed in Escherichia coli EXPRESS BL21(DE3) assessed as inhibition constant by measuring rate of substrate hydrolysis by UV-visible spectrophotometry; design: species or system Bacteria; how it was run: as §1
# [11] = Inhibition of bacterial NDM-1 (unknown origin) expressed in Escherichia coli EXPRESS BL21(DE3) assessed as inhibition constant by measuring rate of substrate hydrolysis by UV-visible spectrophotometry; design: species or system Bacteria; how it was run: as §1
# [12] = Inhibition of bacterial VIM-1 (unknown origin) expressed in Escherichia coli EXPRESS BL21(DE3) assessed as inhibition constant by measuring rate of substrate hydrolysis by UV-visible spectrophotometry; design: species or system Bacteria; how it was run: as §1
# [13] = Inhibition of bacterial VIM-4 (unknown origin) expressed in Escherichia coli EXPRESS BL21(DE3) assessed as inhibition constant by measuring rate of substrate hydrolysis by UV-visible spectrophotometry; design: species or system Bacteria; how it was run: as §1
# [14] = Metabolic stability in CD-1 mouse microsomes assessed as compound remaining after 40 mins LC-MS/MS analysis; assay type: ADME, Microsome; settings: read-out: Activity; how it was run: as §2
# Bacteria [15] = test: Inhibition of bacterial VIM-2 (unknown origin) assessed as Zn(II) content in protein at >5 uM by overnight equilibrium dialysis
# How it was run: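 VIM-2 or NDM-1 (3 μM final) in 50 mM HEPES pH 7.5 mixed with compound at 0–48 μM. Incubated 1 h on ice, then dialysed overnight at 4 °C against 50 mM HEPES pH 7.5. Zn(II) content measured by atomic absorption at 213.86 nm against a zinc standard curve. Each point averages three samples.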
# [16] = Cytotoxicity against human HeLa cells assessed as LDH release incubated for 24 hrs by membrane integrity assay; assay type: toxicity, cell-based
# How it was run: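 HeLa cells (20,000/well) exposed to compound up to 250 μM for 24 h at 37 °C, 5% CO2 in DMEM with 10% FBS, 4.5 mg/mL glucose and 2 mM L-glutamine. LDH release expressed as % of Triton X-100 maximum lysis; IC50 is the concentration giving 50% cytotoxicity.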
SMILES,inhibition (Bacteria [1]),inhibition (Bacteria [2]),inhibition (Bacteria [3]),inhibition (Bacteria [4]),inhibition (Bacteria [5]),half-life [6],MIC (Escherichia coli),MIC (Klebsiella pneumoniae [7]),MIC (Pseudomonas aeruginosa),MIC (Klebsiella pneumoniae [8]),Ki [9],Ki [10],Ki [11],Ki [12],Ki [13],remaining at 40 min [14],inhibition (Bacteria [15]),CC50 at 24 h [16]
O=C(O)[C@H](CCCn1c(-c2ccccc2)n[nH]c1=S)NCc1cccnc1,< 30%,48%,< 30%,< 30%,47%,,,,,,,,,,,,,
Cc1[nH]cnc1CN[C@@H](CCCn1c(-c2ccccc2)n[nH]c1=S)C(=O)O,< 30%,51%,< 30%,< 30%,< 30%,,,,,,,,,,,,,
CCOC(=O)[C@H](CCc1ccccc1)N[C@@H](C)C(=O)N1CCC[C@H]1C(=O)O,,,,,,1.05 h,,,,,,,,,,,,
O=C(O)[C@H](CCCn1c(-c2ccccc2)n[nH]c1=S)N(Cc1ccccc1)Cc1ccccc1,64%,38%,< 30%,32%,63%,,64 µg/mL,2 µg/mL,128 µg/mL,4 µg/mL,,,,,,,,
O=C(O)[C@H](CCCCn1c(-c2ccccc2)n[nH]c1=S)N(Cc1c[nH]cn1)Cc1c[nH]cn1,,,,,,,0.06 µg/mL,0.03 µg/mL,16 µg/mL,0.03 µg/mL,970 nM,5000 nM,360 nM,40 nM,470 nM,,,
CC(C)NCC(O)COc1cccc2ccccc12 (stereo unspecified) [PROPRANOLOL],,,,,,,,,,,,,,,,31%,,
O=C(O)[C@H](CCCn1c(-c2ccccc2)n[nH]c1=S)NCc1c[nH]cn1,< 30%,53%,< 30%,35%,< 30%,,64 µg/mL,2 µg/mL,128 µg/mL,4 µg/mL,,,,,,,,
O=C(O)[C@H](Cn1c(-c2ccccc2)n[nH]c1=S)N(Cc1c[nH]cn1)Cc1c[nH]cn1,,,,,,,0.06 µg/mL,0.03 µg/mL,16 µg/mL,0.03 µg/mL,1500 nM,4200 nM,40 nM,880 nM,560 nM,,,
O=C(O)[C@H](CCCn1c(-c2ccccc2)n[nH]c1=S)NCc1ccccn1,< 30%,< 30%,34%,,44%,,,,,,,,2000 nM,,,,,
O=C(O)[C@H](CCCn1c(-c2ccccc2)n[nH]c1=S)NCc1ccccc1,< 30%,,< 30%,< 30%,< 30%,,,,,,,,,,,,,
O=C(O)[C@H](CCCn1c(-c2ccccc2)n[nH]c1=S)NCc1cc[nH]c1,32%,,< 30%,< 30%,< 30%,,,,,,,,,5000 nM,,,,
Cc1ccc(C(C)N[C@@H](CCCn2c(-c3ccccc3)n[nH]c2=S)C(=O)O)cc1 (stereo partly specified),< 30%,,< 30%,< 30%,36%,,,,,,,,,10800 nM,,,,
O=C(O)[C@H](CCCn1c(-c2ccccc2)n[nH]c1=S)NCc1cncs1,,60%,< 30%,< 30%,58%,,,,,,,,,,3400 nM,,,
O=C(O)[C@H](CCCn1c(Cc2ccc3ccccc3c2)n[nH]c1=S)N(Cc1c[nH]cn1)Cc1c[nH]cn1,,,,,,,0.06 µg/mL,0.03 µg/mL,8 µg/mL,0.06 µg/mL,270 nM,11200 nM,30 nM,80 nM,190 nM,,,
Cn1cncc1CN[C@@H](CCCn1c(-c2ccccc2)n[nH]c1=S)C(=O)O,< 30%,,< 30%,38%,47%,,,,,,,,,9500 nM,,,,
O=C(O)[C@@H](CCCn1c(-c2ccccc2)n[nH]c1=S)N(Cc1c[nH]cn1)Cc1c[nH]cn1,,,,,,,0.06 µg/mL,0.03 µg/mL,8 µg/mL,0.03 µg/mL,190 nM,7400 nM,14 nM,170 nM,110 nM,,Active,
O=C(O)[C@H](CCCn1c(-c2ccccc2)n[nH]c1=S)NCc1cscn1,43%,55%,47%,< 30%,< 30%,,,,,,,,,,,,,
Cc1[nH]cnc1CN(Cc1nc[nH]c1C)[C@@H](CCCn1c(-c2ccccc2)n[nH]c1=S)C(=O)O,,,57%,,,,2 µg/mL,0.03 µg/mL,16 µg/mL,0.03 µg/mL,220 nM,,23 nM,310 nM,350 nM,,,141000 nM
O=C(O)[C@H](CCCn1c(-c2ccccc2)n[nH]c1=S)N(Cc1ccccn1)Cc1c[nH]cn1,,,< 30%,,,,0.06 µg/mL,0.06 µg/mL,8 µg/mL,0.03 µg/mL,640 nM,,380 nM,950 nM,560 nM,,,175000 nM
